Screening results: PubChem, several laboratories
MPTP inh = blocks calcium-induced mitochondrial swelling; isolated mouse mitochondria, Ca2+ swelling absorbance, 30 min; inhibition, % at 10 µM; 1.4% of 360,000 active; AID 602449;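 active means inhibition of 50% or more, scaled per plate between neutral and stimulator controls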
ADAM17 inh = ADAM17 inhibition, QFRET primary screen; P78536; 0.83% of 370,000 active; AID 720648; inhibition, % at 6.95 µM; recombinant ADAM17, EDANS/DABCYL FRET peptide cleavage;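 active means inhibition above the mean of compounds lying between control limits plus 3 SD, set per campaign, cut at about 8.5% in these data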
MT1-MMP act inh = inhibitors of human MT1-MMP activation. GFP/RFP ratio change, % at 20 µM. P50281. AID 651647. HT1080 RFP-PRO-GFP cells, GFP/RFP ratio fluorescence, overnight; percent of plate control window, DMSO zero. 0.061% of 360,000 active;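 active means GFP/RFP ratio change of at least 30% with cell ATP level not reduced by more than half and red fluorescence within 50% of control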
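Read-out: GFP/RFP fluorescence ratio; Test system: RFP-PRO-GFP reporter HT1080 cells; Compound dosing: single-point 20 µM compound, 1% DMSO; Times: overnight compound exposure at 37 °C.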
ADAM10 inh = inhibits human ADAM10; inhibition, % at 7 µM; AID 720582; 0.62% of 370,000 active; O14672; recombinant ADAM10, EDANS/DABCYL FRET peptide cleavage, 3 h;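 active means inhibition above a per-campaign cutoff equal to the mean of compounds falling between control-based bounds plus 3 SD, cut at about 20% in these data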
Target sequence (O14672 214-748 limits assumed): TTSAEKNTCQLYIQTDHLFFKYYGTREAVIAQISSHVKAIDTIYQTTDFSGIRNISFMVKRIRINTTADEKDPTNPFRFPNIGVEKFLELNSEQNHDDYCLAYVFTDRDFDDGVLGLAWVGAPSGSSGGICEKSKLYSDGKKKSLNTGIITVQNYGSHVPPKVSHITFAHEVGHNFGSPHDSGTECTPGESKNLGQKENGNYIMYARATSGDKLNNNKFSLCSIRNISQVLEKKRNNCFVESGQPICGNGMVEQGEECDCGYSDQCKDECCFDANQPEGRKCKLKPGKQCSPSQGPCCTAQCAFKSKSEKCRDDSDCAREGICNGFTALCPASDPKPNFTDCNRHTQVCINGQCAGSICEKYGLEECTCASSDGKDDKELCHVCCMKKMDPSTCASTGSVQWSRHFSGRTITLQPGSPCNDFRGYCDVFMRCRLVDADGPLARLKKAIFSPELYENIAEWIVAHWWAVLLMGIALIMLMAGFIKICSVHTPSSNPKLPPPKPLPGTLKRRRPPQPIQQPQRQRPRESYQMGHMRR
GRIN3A LBD mod = modulates the human NR3A ligand-binding domain | Tm shift relative to glycine control, % at 25 µM | NR3A LBD differential scanning fluorimetry, Tm shift; 0% = protein alone, 100% = glycine-bound protein | 2.5% of 340,000 active | AID 1259313;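 active means melting temperature shift of at least 10% of the positive control shift, at one fixed dose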
SKN-1 block = C. elegans SKN-1 inhibition | 0.49% of 360,000 active | AID 624304 | C. elegans VP596 Pgst-4::GFP/RFP ratio, acrylamide-induced, 24 h | inhibition, % at 21.8 µM;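 active means interference check ratio from 0.5 to 1.5 plus GFP to RFP signal ratio inhibition reaching or exceeding a fixed threshold, cut at about 30% in these data, passing the limit was not always enough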
Each line names hits and unclear results; the compound was inactive in the other large screens. This is a sample that favours compounds with a hit; in the whole collection about 4.7% have one here.

CCOC(=O)C1(C)/C(=N/Nc2ccc(Cl)cc2)C(=O)C(=O)N1c1ccccc1 (stereo not drawn)	SKN-1 block 38
COc1ccc(NC(=O)CN2C(=O)COc3ccc(C)cc32)c(OC)c1	none
CCCCOc1ccc(/C=C/C(=O)Nc2ccc(C(N)=O)cc2)cc1	GRIN3A LBD mod 22
COc1cc(-c2oc3cc(O)cc(O)c3c(=O)c2O[C@@H]2O[C@H](COC3O[C@@H](C)[C@H](O)[C@@H](O)[C@H]3O)[C@@H](O)[C@H](O)[C@H]2O)ccc1O (stereo partly drawn)	GRIN3A LBD mod 13
CCCS(=O)(=O)N1CCC(C(=O)NCc2ccc3c(c2)OCO3)CC1	none
O=C(NC1CCCC1)C(c1ccc(F)cc1)N(Cc1ccc(F)cc1)C(=O)c1ccn[nH]1 (stereo not drawn)	GRIN3A LBD mod 17
COc1cccc(-c2nc3ccc([N+](=O)[O-])cc3o2)c1	none
O=C(OCc1ccccc1)N1CCC2CC1c1ccc(N3CCOCC3)cc12 (stereo not drawn)	none (no result: GRIN3A LBD mod)
O=c1cc(CN2CCN(C/C=C/c3ccccc3)CC2)c2cc(O)c(-c3ccccc3)cc2o1	none
Cc1nc(-c2cccc(NC(=O)c3cccs3)c2)cs1	none
Cc1ccc(SCCNC(=O)C(C)C)cc1	none
Cc1cc(C)nc(SCC(=O)c2ccc(F)cc2F)n1	none
C#CCN(C[C@@H]1[C@@H](OC(=O)Nc2cccs2)[C@@H](OC(=O)Nc2cccs2)Cn2c(=O)ccc(=O)n21)S(=O)(=O)c1ccc(C)cc1	ADAM17 inh 10 (no result: GRIN3A LBD mod)
COc1ccc(Cl)cc1S(=O)(=O)N1CCN(C(=O)CSc2nc3ccccc3nc2N2CCCC2)CC1	none (no result: MPTP inh, MT1-MMP act inh, GRIN3A LBD mod, SKN-1 block)
Cn1c(=O)cc(OCCCC(=O)NCc2cccnc2)c2ccccc21	none
O=C(NC(=S)Nc1ccccc1)C1CCCCC1	none
CCOC(=O)c1c(-c2ccc(C)cc2)csc1NC(=O)/C(C#N)=C/c1ccc(O)c(OC)c1	GRIN3A LBD mod 20
Cc1ccc(-c2nn(-c3ccccc3)cc2C=C2C(=O)CC(C)(C)CC2=O)cc1	none
CCc1ccc(NC(=O)C(=O)NNC(=O)COc2cccc(OC)c2)cc1	none
Cc1cccc(CSc2nc(N)c(C#N)c(-c3cccs3)c2C#N)c1	GRIN3A LBD mod 13
CCOC(=O)c1c(C)c(C)n2c1NC(=O)C2	SKN-1 block 46 (no result: GRIN3A LBD mod)
O=C(O)c1ccccc1C(=O)Nc1ccc(S(=O)(=O)Nc2ccc(F)cc2)cc1	GRIN3A LBD mod 10
COc1ccc(NC(=O)NC[C@@H]2CC[C@@H](Cc3ccc(-c4ccccc4)cc3)O2)cc1	GRIN3A LBD mod 11
CC(C)(C)OC(=O)N1CCOCCOCCN(C(=O)OC(C)(C)C)CCOCCOCC1	GRIN3A LBD mod 705.0
CN(C(=O)c1cccc(NC(=O)Cc2ccc(NC(=O)C3CCCN(C(=O)c4ccccc4)C3)cc2)c1)C1CCCCC1 (stereo not drawn)	none
O=C(/C=C/c1ccc(F)cc1)Nc1ccc(S(=O)(=O)N2CCOCC2)cc1	GRIN3A LBD mod 22
Oc1ccc(/C=N/N(c2ccccc2)c2ccccc2)cc1O	none
Cc1ccc(S(=O)(=O)Nc2ccc(NC(=O)c3c(F)c(F)c(F)c(F)c3F)cc2)cc1	GRIN3A LBD mod 15
CCOc1ccc(CCN2C(=S)N([C@@H](CC(C)C)CN3CCCC3CN3C(=S)NC[C@@H]3Cc3ccc(O)cc3)C[C@@H]2CC(C)C)cc1 (stereo partly drawn)	GRIN3A LBD mod 11.9
CCOC(=O)[C@@H]1[C@H]2COc3ccccc3[C@H]2N2C(=O)N(c3cccc(Cl)c3)C(=O)[C@]12C	GRIN3A LBD mod 16.8
COc1ccc(-c2csc(Nc3ccc(C)cn3)n2)cc1	GRIN3A LBD mod 16
CC(=O)Nc1ccc(SC[C@H](CC(C)C)N2CCN(CC(C)C)CCC2=O)cc1	GRIN3A LBD mod 13
COc1ccc(NC(=O)Nc2ccc3nonc3c2)cc1	GRIN3A LBD mod 19
COc1ccc(Cc2nnc(NC(C)=O)s2)cc1	none
CN(C)c1nc(SCc2ccccc2Cl)nc2c1CCCC2	SKN-1 block 31 (no result: ADAM17 inh, ADAM10 inh)
CC1=CC2=NC(=O)/C(=C/c3cccs3)C(=N)N2O1	none
COc1ccc(NC(=O)Nc2ccc(OC)cc2)cc1	GRIN3A LBD mod 13
O=C(Cc1ccc(Cl)cc1)NCCN1CCCC1	none
CCc1nnc(SCC(=O)Nc2ccc(NC(C)=O)cc2)n1-n1cccc1	GRIN3A LBD mod 18.1
O=[N+]([O-])c1cccc2c(Cl)ccnc12	none
O=C(OCc1ccc(COC(=O)c2ccc(O)cc2)cc1)c1ccc(O)cc1	GRIN3A LBD mod 21 (no result: ADAM17 inh, ADAM10 inh)
CC(=O)c1ccc(NC(=O)COc2ccccc2C(=O)Nc2ccc(C)cn2)cc1	none
COc1ccc(NC(=S)N(Cc2ccccn2)Cc2ccccc2Cl)cc1	none
Cc1ccc(S(=O)(=O)Nc2ccc(Nc3ccccc3)cc2)cc1	GRIN3A LBD mod 24
c1ccc2c(c1)NC(c1ccncc1)n1c-2nc2ccccc21 (stereo not drawn)	SKN-1 block 34
Cc1ccc(NC(=O)NNC(=O)COc2ccc([N+](=O)[O-])cc2)cc1C	none
Cc1cc(Cl)ccc1N=c1ssnc1Cl	GRIN3A LBD mod 24
O=c1c(-c2nnc(SCc3ccc(Cl)cc3)o2)cccn1Cc1ccccc1	none
O=C(NCC1OCCc2ccccc21)c1ccc(NC(=O)c2ccc(Cl)cc2Cl)cc1 (stereo not drawn)	GRIN3A LBD mod 18
COc1ccc(CCNC(=O)c2cc(S(=O)(=O)N3CCCCC3)ccc2Cl)cc1	GRIN3A LBD mod 15
Cc1ccc(NC(=O)CN(C)S(=O)(=O)c2cccc3cccnc23)cc1F	GRIN3A LBD mod 13.7
O=c1[nH]c(/C=C/c2ccc([N+](=O)[O-])cc2)c([N+](=O)[O-])c(=O)[nH]1	none
COc1cc2c(cc1NC(=O)CN(C)Cc1cccc(OC)c1OC)oc1ccccc12	none
O=C(CSc1nnc2ccccn12)c1ccc(Cl)cc1	none
CN(Cc1ccccc1)C(=O)CCCn1c(=O)c2cccn2c2cccnc21	none
Cc1[nH]n(-c2ccccc2)c(=O)c1N=Nc1ccccc1O	GRIN3A LBD mod 10
Nc1ncnc(Nc2ccccn2)c1[N+](=O)[O-]	none
CCOC(=O)C1=C(N)OC2=C(C(=O)CC(C)(C)C2)C1C1CCCCC1 (stereo not drawn)	none
C[C@H](CO)N1C[C@H](C)[C@@H](CN(C)C(=O)Nc2ccc(C(F)(F)F)cc2)Oc2ccc(NC(=O)c3ccncc3)cc2C1=O	none
CC1(C(=O)NS(=O)(=O)c2ccc(C#N)cc2)CCN1C(=O)Cc1cc(F)ccc1F (stereo not drawn)	none (no result: GRIN3A LBD mod)
N#CC1(NC(=O)Cn2cc(C(F)(F)F)ccc2=O)CCCC1	none
O=C(Nc1ccc2oc(-c3ccncc3)nc2c1)c1cccs1	GRIN3A LBD mod 33
COC(=O)C1CCN(C(=O)COC(=O)c2oc3ccccc3c2C)CC1	GRIN3A LBD mod 16.8
CN1/C(=C/C(=O)CSc2ccccc2C(=O)O)C(C)(C)c2ccccc21	SKN-1 block 36
O=[N+]([O-])c1ccccc1NCc1c(O)ccc2ccccc12	GRIN3A LBD mod 13
O=C(NCCCCc1ccccc1)c1ccc(Br)o1	none
CCOC(=O)N1CCN(C(=O)CCn2c(=S)[nH]c3ccccc3c2=O)CC1	none
